In the EternaBench riboswitch data:

Test system: MS2 coat protein
Assay: apparent Kd, MS2 coat protein; higher = weaker binding; RNA-MaP array; FMN 200 µM where present
Method in brief: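 Two titrations, one without ligand and one with constant ligand, were run with SNAP-549-labelled MS2 coat protein from 0.7 or 1.5 nM, doubling to 3 µM. The targets were designs transcribed by stalled E. coli RNA polymerase on Illumina sequencing-chip clusters, in 100 mM Tris-HCl pH 7.5, 80 mM KCl, 4 mM MgCl2, BSA, DTT, yeast tRNA and Tween-20. The apparent Kd is the median of filtered per-cluster binding-curve fits, with green signal normalised to red-channel RNA signal and control-cluster median Fmax.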

[1] = designed as: OFF switch for flavin mononucleotide, no ligand
[2] = ligand present: flavin mononucleotide, designed as: OFF switch for flavin mononucleotide
[3] = designed as: ON switch for flavin mononucleotide, no ligand
[4] = ligand present: flavin mononucleotide, designed as: ON switch for flavin mononucleotide

Sequence	apparent Kd [1] [nM]	apparent Kd [2] [nM]	apparent Kd [3] [nM]	apparent Kd [4] [nM]
AAUGGCAUAGAGAAGGCGCCGCAGCUCUUCCUCCCAUCCCAACGACAUGAGGAUCACCCAUGUAGCGAGGAUAUCUAUACCGUU	6.91	14.1		
ACUUGUUAGUAGAAGGUAGUUAUUAUAUUAAUCAUGUAUACAUGAGGAUCACCCAUGUUGAUUUCUAAGGAUAUACAUCGAUAG	81.4	59		
GGUACUCAAAGAGUACCAAUACGAACAUGAGGAUCACCCAUGUAGGAUAUGCUACUCAAAGAGUAGCAGAAGGAUAUGUGCCUA	14.7	15.3		
AAAGAGACAGGAUAUACAUGGGUGAUAAAAAUCAUGUAAAAACAUGAGGAUCACCCAUGUAGAAGGGUCUCAAA	26.9	22.8		
AGCCUGAGUCGAGGAUAUUAUGGAUCCUUUAAUACAUGAGGAUCACCCAUGUAAUUAAUUAUACAUGAGAAGGUGACUCAGGCA			265	25.1
GUAGCUAUCGGAGGAUAUUCAUAAAACAUGAGGAUCACCCAUGUUAAAUUGGGAGAAGGCCGAUAGCUACAAGAGCGAAAGCUC			5.85	4.76
ACGGAACAUGAGGAUCACCCAUGUAUCCGAAAUAUGGACUCACAGGAUAUCCAGAGUUGCCAAUCGGAGAAGGGUGACUCCAGA			12.8	9.91
CCCACGAAAGUCGAACGAUGUAGCAGAAGGACAUGAGGAUCACCCAUGUCAGCUGUAACAGCCAUGUAGGAUAUGCUACAUGGG	6.05	5.77		
GGGCGGCGAGGAUAUGCAGGGCGGGCGCGCGGGCGCGCGCGACAUGAGGAUCACCCAUGUAGAAGGCGCCGGGC	19.1	129		
AAUUAAUUAAUACAUGAGGAUCACCCAUGUAAUUAUUAGAUCAAGGAUAUCAGCUCGAAUAGAGCUGAGAAGGUGAUCACAUGU			475	111
CAAUUUUGGAGUUCGUAUCGAUACAUGAGGAUCACCCAUGUAAAGGAUAUGAUCUAGUUUUUAGAUCAGAAGGUUACAUAGGCG	54.9	25.8		
GAAAAACAUGAGGAUCACCCAUGUGAGAAUAUGGGAGGAUAUACGAGGACGAGAGUCAAGGUAGAAGGCCUAAAAG			96.3	15.2
CGGUGUCAUGUAAGGAUAUCGCAUCCCAGCGGAUACGAGAAGGUACAUGAGGAUCACCCAUGUACGAUAAAAUA	14.3	17.5		
UGAUCUAUGUAGAAGGCCCAUAUCUAUAUUUAGGGAGGAUAUACAUGAGGAUCACCCAUGUAUAGAGCUAGUGGACUGGUCACC	37.7	48.1		
UUAGAAAUGUUAGGAUAUUAAUAUUUUUUUAGUAUGAUCUACAUGAGGAUCACCCAUGUUAAUAUUAAGAAGGAACAUUUUAUU	88.5	64		
UGUUGUUCAGGAUAUGGUGUGUUCUACAUGAGGAUCACCCAUGUGGGUCCUGGUUUGGCGUCAGAAGGGAAUGUUG	750	746		
GAAUGUUGGCUAGGAUAUGCAUUUUGAGAGGUAGCAGAAGGAGCGCACAUGAGGAUCACCCAUGUUAGCAUUGGGCGUCUCUCA	5.76	16.3		
AGCAUGUAAGGAUAUGCAAGUGGUACGGAUAGUACCAUAAAGCAGAAGGUACAUGAGGAUCACCCAUGUGCUCC	36.3	66.7		
CGUAUGUCAGGAUAUGCGCGCGAUCAUUACACUCGGAAUUGGCAGAAGGGACAUGAGGAUCACCCAUGUGGCCC	34.4	37.4		
CGUGUUUCGUUGUAACCCAUUUACAUGAGGAUCACCCAUGUAGAGGAUAUAGGUCACCACGGUACCUAGAAGGCUGCAGGUGUG	30.3	41		
UAUAUAUAGGCAGGAUAUACAUGAAUAUAUAUGAUGUAGUAUGAUGUAACAUGAGGAUCACCCAUGUAGAAGGGCCAAUAUAUA	48	152		
CUGCUCCGUGUAGGAUAUGCAUACUCCCAUUAUGCAGAAGGACAUGAGGAUCACCCAUGUAUGUUAUUAUCAUGUGUUGCGUGC	42.5	185		
UGGCUACAUGAGGAUCACCCAUGUCAGGAUAUGCCGUUGGAUUGCCUUCGUCGUUCGGGUAGAAGGGACUGCGG	22.1	21.5		
GUCAGCUCGUGAGGAUAUACAUGUGCUGGAUACAGCACUAUUAAAUUCACAUGAGGAUCACCCAUGUAGAAGGCACGAGCUGAU	15.6	17.8		
GCAUUUAAUACAGGAUAUGUAAGUAUACAUUAGAUUGGUAUAGUCACAACAACAGAAGGGUAGAACAUGAGGAUCACCCAUGUA			97.3	62.9
CAAAUCUGAGGAUAUCGAUAUUUGUACAUGAGGAUCACCCAUGUCCUAUUUAUAAAAUCCCGAGAAGGCAGUGUAU	14.6	22.9		
GGUGCGUAUGUGAGGAUAUGCUGGUCCUUGGCUCAGCAGAAGGCACAUGAGGAUCACCCAUGUGGUGUCGUACC	333	21.8		
UCAUUGGUUGUGAGGAUAUCGGUGUGAUGGAUUGUCGAGAAGGCACAUGAGGAUCACCCAUGUUUGUUUGGGCU	577	449		

Sequence	apparent Kd [1] [nM]	apparent Kd [2] [nM]	apparent Kd [3] [nM]	apparent Kd [4] [nM]
UAAUUUUUAGUAAGGAUAUCGGUCCCAAGGGACAACGAGAAGGUACAUGAGGAUCACCCAUGUGAUUAAAGAAU	28.2	221		
UUGGCACAUGAGGAUCACCCAUGUUAGGAUAUUGUGGUAGAAACAGCUGGGAAACGCACGAGAAGGGACACACG	37.1	55.5		
UGGUUCAUGGGAGGAUAUCCUCAAGAACAUGAGGAUCACCCAUGUAAUUAUAAGCCGAAAGGCAUGGAGAAGGCCCAUGAACCU			67.5	16.9
UUUACAUGAGGAUCACCCAUGUCUUGCAAGAUGAGUUCUGGUGAGGAUAUACAUGAUAAAGAACUGUAGAAGGCACUGGGUACA			305	362
UUUUUGUCAGGAUAUGAGUAGUAGUACUAUUGUUUUAUUAUUUAGAAGGGACAUGAGGAUCACCCAUGUUUCUC	14.9	15.9		
UUCAUGUGAGGAUAUGCGGCGGCAGGUGGGCCUGUCGCUGAGCAGAAGGCACAUGAGGAUCACCCAUGUGCUCC	34.3	59.7		
AUGUCGCUAGGAGGAUAUACAUGAUCUCGCACAUGUACCGCUCACGCCACAUGAGGAUCACCCAUGUAGAAGGCCUAGAGAGGU	18.6	54.8		
CACAAAUGGCAGAAGGGACGGACGAUAGUGUAGUCAGGAUAUGCAAAUAGGUAUGGACAUGAGGAUCACCCAUGUCCGUCCUUU				5.27
GUUAUUGACAAGAAGGCAAACAUGAGGAUCACCCAUGUUCUACAUGGAUAUUGAGGAUAUUGCCAAUACAUGAGGAUCACCCAG	63	68.8		
GCCAUCGCAUGAGGAUAUGGCACCGUUGCGGUGCCAGAAGGCAUGUCAAAUGACAUGAGGAUCACCCAUGUAGUUAAGAUGGCA			218	13.8
CCAAAAGCUACAGGAUAUCCGACUCGGUUGUCAGGAGAAGGGUGGCAAGACAUGAGGAUCACCCAUGUAGGGUCAUCCUUGAAA	9.9	22.1		
UCCCGGGUGCAGAAGGGAUAGGCCUAUUUUCGUGGUAUCCAAACCUUACAUGAGGAUCACCCAUGUCAGGAUAUGCCCACGGGA	4.47	4.96		
AUGGGUUAAGGAGGAUAUAGAGGGAGGAGUAGACAUGAGGAUCACCCAUGUAUUUAAUUAGUUUACUAGAAGGCUUGUGAUUGU			56	75.7
UUUAUGUAAGGAUAUGCGGGCGGGCGCGUUUGUGUUUGUUUGUAGAAGGUACAUGAGGAUCACCCAUGUAGUGG	133	169		
UUAAAUCAUGUAGGAUAUGCAUGGCGAAGCUACGCAGAAGGACAUGAGGAUCACCCAUGUUCUAGCUACCGAGUUCGGUGGCAA	20.2	83.8		
GAUUUGUGAGGAUAUACAUGAGGAUCACCCAUGUGUGUCCAUACGCGUGAGUCUUCGUGUAGAAGGCGCGGGUC	15.5	15.9		
GGUGCCAUGUAGAAGGCAGAUCUGAUUCAGAUCUGAGGAUAUACAUGAGGAUCACCCAUGUAAAGGCACCGCCCGAGAGUGCAA	7.46	17.6		
GCGAUUUAGUAGAAGGUACGAUAUAUAUCAUUGUAAGGAUAUACUUACAUGAGGAUCACCCAUGUUAAGGGUUAUAAUAAUCGC			195	134
AAUUUACAGCUAGGAUAUACAUGAGGAUCACCCAUGUAAUGAUUGGAUCUUAUGAUCGUAUCAGUGUAGAAGGAGCAAAUAAGA	13.4	28.4		
UCAUUUUUACAAGGAUAUCAAUAUAAUAUAAUAGCUACAUGAGGAUCACCCAUGUUUUAGCGUGGUGAGAAGGUGUAUUGUCGG			89.5	63
UUGUAACGAUUAGGAUAUUAUUAAUAGAACUUUAUGAUAUACAUGAGGAUCACCCAUGUUACUUUUAAGAAGGAAUCGUAUUAU	24.4	18.3		
CGUGUACGAGGAUAUAGAUUAGGCGACAUGAGGAUCACCCAUGUGAUCAAUCUAUUUGGUUUAGAAGGUGUACAUG	16.7	17.6		
AAGGAAACCACAGGAUAUGGCUAGAAUAUCUAGCCAGAAGGGUGGUCGAAACCAUGUAAAUACAUGAGGAUCACCCAUGUGUCC			345	378
CUGAGGUCAGGAUAUGCAUGGCGGGACUUGCGUCGUGGCGUGCAGAAGGGACAUGAGGAUCACCCAUGUGGAGG	147	206		
GAGUUACAUGAGGAUCACCCAUGUUGUUUUGGAUAAGGAUAUAUGGUAGGAAGAGGAAUGAUAGAAGGUAUUAGGG			29.9	28.3
GCACGGCGUGUAGGAUAUGCAUAGCAUUGCUAUGCAGAAGGACAUGAGGAUCACCCAUGUAUGUAUUCCAUACAUUUCCCGUGC	6.42	7.31		
GGUUGGCGAGGAUAUACAUGAGGAUCACCCAUGUGGUCCUGUGGCUGAUCUUGCCUAUGUAGAAGGCGCAAAUC	35.7	280		
